Experimental data as given in ChEMBL document CHEMBL5724801, “EUbOPEN Chemogenomics Library - Multiplex” (2024).
Where “and” joins values, the source holds several entries; their conditions need not be identical. Equal entries are not always repeated.

Tested on: HEK-293T
Experiment: Multiplex assay against HEK293T
Type: toxicity, cell-based
Conditions: human
In short: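 Cells stained live at seeding with Hoechst33342, BioTracker Green Microtubule Cytoskeleton Dye, MitoTracker Red and Annexin V Alexa Fluor 680 were imaged on a CQ1 microscope at 37°C and 5% CO2 after compound addition. Their classification by CellPathfinder machine-learning gating ran from Hoechst high-intensity objects versus normal cells, to healthy, pyknosed or fragmented nuclei among normal cells, to mitotic or apoptotic among pyknosed cells. Tubulin, mitochondrial-mass and membrane-permeability phenotypes are per cents of healthy-nucleus cells.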

[1] = 12 h, 1 µM, compound concentration 1 uM
[2] = 12 h, 10 µM, compound concentration 10 uM
[3] = 24 h, 1 µM, compound concentration 1 uM
[4] = 24 h, 10 µM, compound concentration 10 uM
[5] = 48 h, 1 µM, compound concentration 1 uM
[6] = 48 h, 10 µM, compound concentration 10 uM

Question: Which results are given for `Cc1ccc(OCC(O)C(C)NC(C)C)c2c1CCC2.Cl` (stereo unspecified)?
Answer: Population Apoptotic (%) [1]: 34% and 45%; Population Fragmented Nuclei (%) [1]: 6% and 5%; Population Healthy Nuclei (%) [1]: 81% and 84%; Population Hoechst High Intensity Objects (%) [1]: 5%; Population Membrane Permeable-Phenotype (%) [1]: 0%; Population Mitochondria Different-Phenotype (%) [1]: 54% and 65%; Population Mitotic Cells (%) [1]: 65% and 54%; Population Normal (%) [1]: 94%; Population Pyknosed Nuclei (%) [1]: 12% and 10%; Population Tubulin-Different-Phenotype (%) [1]: 40% and 22%; Total Cell Count [1]: 409 and 360; Population Apoptotic (%) [2]: 43%; Population Fragmented Nuclei (%) [2]: 7% and 9%; Population Healthy Nuclei (%) [2]: 67% and 76%; Population Membrane Permeable-Phenotype (%) [2]: 0%; Population Mitochondria Different-Phenotype (%) [2]: 66% and 79%; Population Mitotic Cells (%) [2]: 56%; Population Normal (%) [2]: 96% and 81%; Population Pyknosed Nuclei (%) [2]: 25% and 14%; Population Tubulin-Different-Phenotype (%) [2]: 61% and 59%; Total Cell Count [2]: 247 and 323; Population Apoptotic (%) [3]: 35% and 28%; Population Fragmented Nuclei (%) [3]: 6% and 7%; Population Healthy Nuclei (%) [3]: 80% and 83%; Population Hoechst High Intensity Objects (%) [3]: 3% and 4%; Population Membrane Permeable-Phenotype (%) [3]: 0%; Population Mitochondria Different-Phenotype (%) [3]: 38% and 45%; Population Mitotic Cells (%) [3]: 64% and 71%; Population Normal (%) [3]: 96% and 95%; Population Pyknosed Nuclei (%) [3]: 12% and 9%; Population Tubulin-Different-Phenotype (%) [3]: 25% and 17%; Total Cell Count [3]: 548 and 444; Population Apoptotic (%) [4]: 46% and 50%; Population Fragmented Nuclei (%) [4]: 11% and 9%; Population Healthy Nuclei (%) [4]: 71% and 78%; Population Hoechst High Intensity Objects (%) [4]: 5% and 11%; Population Membrane Permeable-Phenotype (%) [4]: 1% and 0%; Population Mitochondria Different-Phenotype (%) [4]: 53% and 60%; Population Mitotic Cells (%) [4]: 53% and 50%; Population Normal (%) [4]: 94% and 88%; Population Pyknosed Nuclei (%) [4]: 17% and 11%; Population Tubulin-Different-Phenotype (%) [4]: 47%; Total Cell Count [4]: 334 and 399; Population Apoptotic (%) [5]: 24% and 26%; Population Fragmented Nuclei (%) [5]: 12% and 11%; Population Healthy Nuclei (%) [5]: 79% and 81%; Population Hoechst High Intensity Objects (%) [5]: 3% and 1%; Population Membrane Permeable-Phenotype (%) [5]: 0%; Population Mitochondria Different-Phenotype (%) [5]: 28% and 27%; Population Mitotic Cells (%) [5]: 75% and 73%; Population Normal (%) [5]: 96% and 98%; Population Pyknosed Nuclei (%) [5]: 8% and 7%; Population Tubulin-Different-Phenotype (%) [5]: 14%; Total Cell Count [5]: 804 and 660; Population Apoptotic (%) [6]: 40% and 34%; Population Fragmented Nuclei (%) [6]: 10% and 11%; Population Healthy Nuclei (%) [6]: 74% and 80%; Population Hoechst High Intensity Objects (%) [6]: 5%; Population Membrane Permeable-Phenotype (%) [6]: 0% and 1%; Population Mitochondria Different-Phenotype (%) [6]: 48% and 39%; Population Mitotic Cells (%) [6]: 59% and 66%; Population Normal (%) [6]: 94%; Population Pyknosed Nuclei (%) [6]: 14% and 8%; Population Tubulin-Different-Phenotype (%) [6]: 43% and 41%; Total Cell Count [6]: 435 and 611

Question: For `C[C@H](NC(=O)c1c(C(F)F)nn(C)c1Oc1cccc(C(F)(F)F)c1)c1ccc(C(=O)O)cc1` [PALUPIPRANT], which “Population Apoptotic (%)” value [1] is on record?
Answer: 40% and 27%

Question: And the “Population Fragmented Nuclei (%)” value [1]?
Answer: 6%

Question: And the “Population Healthy Nuclei (%)” value [1]?
Answer: 80% and 83%

Question: And the “Population Hoechst High Intensity Objects (%)” value [1]?
Answer: 7% and 5%

Question: What about the “Population Membrane Permeable-Phenotype (%)” value [1] of the same compound?
Answer: 0%

Question: What about the “Population Mitochondria Different-Phenotype (%)” value [1] of the same compound?
Answer: 44% and 60%

Question: And the “Population Mitotic Cells (%)” value [1]?
Answer: 59% and 72%

Question: What about the “Population Normal (%)” value [1] of the same compound?
Answer: 92% and 94%

Question: What about the “Population Pyknosed Nuclei (%)” value [1] of the same compound?
Answer: 13% and 10%

Question: What about the “Population Tubulin-Different-Phenotype (%)” value [1] of the same compound?
Answer: 28%

Question: And the “Total Cell Count” value [1]?
Answer: 407 and 475

Question: What about the “Population Apoptotic (%)” value [2] of the same compound?
Answer: 38% and 60%

Question: What about the “Population Fragmented Nuclei (%)” value [2] of the same compound?
Answer: 7% and 5%

Question: And the “Population Healthy Nuclei (%)” value [2]?
Answer: 76% and 77%

Question: What about the “Population Hoechst High Intensity Objects (%)” value [2] of the same compound?
Answer: 7% and 10%

Question: And the “Population Membrane Permeable-Phenotype (%)” value [2]?
Answer: 0%

Question: What about the “Population Mitochondria Different-Phenotype (%)” value [2] of the same compound?
Answer: 55% and 68%

Question: And the “Population Mitotic Cells (%)” value [2]?
Answer: 61% and 40%

Question: And the “Population Normal (%)” value [2]?
Answer: 92% and 89%

Question: And the “Population Pyknosed Nuclei (%)” value [2]?
Answer: 16% and 17%

Question: What about the “Population Tubulin-Different-Phenotype (%)” value [2] of the same compound?
Answer: 40% and 27%

Question: What about the “Total Cell Count” value [2] of the same compound?
Answer: 371 and 293

Question: And the “Population Apoptotic (%)” value [3]?
Answer: 36% and 46%

Question: What about the “Population Fragmented Nuclei (%)” value [3] of the same compound?
Answer: 9% and 7%

Question: And the “Population Healthy Nuclei (%)” value [3]?
Answer: 80% and 83%

Question: And the “Population Hoechst High Intensity Objects (%)” value [3]?
Answer: 5% and 4%

Question: What about the “Population Membrane Permeable-Phenotype (%)” value [3] of the same compound?
Answer: 1% and 0%

Question: And the “Population Mitochondria Different-Phenotype (%)” value [3]?
Answer: 27% and 35%

Question: And the “Population Mitotic Cells (%)” value [3]?
Answer: 63% and 53%

Question: And the “Population Normal (%)” value [3]?
Answer: 94% and 95%

Question: What about the “Population Pyknosed Nuclei (%)” value [3] of the same compound?
Answer: 10% and 9%

Question: What about the “Population Tubulin-Different-Phenotype (%)” value [3] of the same compound?
Answer: 18% and 19%

Question: And the “Total Cell Count” value [3]?
Answer: 527 and 604

Question: And the “Population Apoptotic (%)” value [4]?
Answer: 26% and 55%

Question: What about the “Population Fragmented Nuclei (%)” value [4] of the same compound?
Answer: 9% and 7%

Question: And the “Population Healthy Nuclei (%)” value [4]?
Answer: 74% and 79%

Question: And the “Population Hoechst High Intensity Objects (%)” value [4]?
Answer: 3% and 7%

Question: And the “Population Membrane Permeable-Phenotype (%)” value [4]?
Answer: 0%

Question: What about the “Population Mitochondria Different-Phenotype (%)” value [4] of the same compound?
Answer: 46% and 52%

Question: What about the “Population Mitotic Cells (%)” value [4] of the same compound?
Answer: 73% and 44%

Question: What about the “Population Normal (%)” value [4] of the same compound?
Answer: 96% and 92%

Question: And the “Population Pyknosed Nuclei (%)” value [4]?
Answer: 16% and 13%

Question: What about the “Population Tubulin-Different-Phenotype (%)” value [4] of the same compound?
Answer: 29% and 19%

Question: And the “Total Cell Count” value [4]?
Answer: 465 and 353

Question: What about the “Population Apoptotic (%)” value [5] of the same compound?
Answer: 25% and 21%

Question: And the “Population Fragmented Nuclei (%)” value [5]?
Answer: 13% and 14%

Question: And the “Population Healthy Nuclei (%)” value [5]?
Answer: 79% and 78%

Question: What about the “Population Hoechst High Intensity Objects (%)” value [5] of the same compound?
Answer: 2% and 4%

Question: What about the “Population Membrane Permeable-Phenotype (%)” value [5] of the same compound?
Answer: 1% and 0%

Question: What about the “Population Mitochondria Different-Phenotype (%)” value [5] of the same compound?
Answer: 17% and 18%

Question: And the “Population Mitotic Cells (%)” value [5]?
Answer: 75% and 78%

Question: What about the “Population Normal (%)” value [5] of the same compound?
Answer: 97% and 95%

Question: And the “Population Pyknosed Nuclei (%)” value [5]?
Answer: 7% and 6%

Question: And the “Population Tubulin-Different-Phenotype (%)” value [5]?
Answer: 13% and 9%

Question: And the “Total Cell Count” value [5]?
Answer: 916 and 867

Question: And the “Population Apoptotic (%)” value [6]?
Answer: 29% and 28%

Question: And the “Population Fragmented Nuclei (%)” value [6]?
Answer: 18% and 15%

Question: What about the “Population Healthy Nuclei (%)” value [6] of the same compound?
Answer: 75% and 77%

Question: What about the “Population Hoechst High Intensity Objects (%)” value [6] of the same compound?
Answer: 1% and 3%

Question: What about the “Population Membrane Permeable-Phenotype (%)” value [6] of the same compound?
Answer: 1% and 0%

Question: And the “Population Mitochondria Different-Phenotype (%)” value [6]?
Answer: 24% and 28%

Question: What about the “Population Mitotic Cells (%)” value [6] of the same compound?
Answer: 70% and 71%

Question: What about the “Population Normal (%)” value [6] of the same compound?
Answer: 98% and 96%

Question: And the “Population Pyknosed Nuclei (%)” value [6]?
Answer: 6%

Question: What about the “Population Tubulin-Different-Phenotype (%)” value [6] of the same compound?
Answer: 16% and 17%

Question: What about the “Total Cell Count” value [6] of the same compound?
Answer: 821 and 554
